The source of these data is ChEMBL document CHEMBL1143373, “Novel 6-methanesulfonamide-3,4-methylenedioxyphenyl-N-acylhydrazones: orally effective anti-inflammatory drug candidates” (Bioorg Med Chem, 2009).

Experiment [1] concerns Rattus norvegicus. As to the kind of experiment: Antiinflammatory activity in Wistar rat assessed as inhibition of carrageenan-induced paw edema volume at 300 umol/kg, po administered 1 hrs prior to carrageenan challenge measured after 3 hrs. Also noted: scale not given: the % may be the effect or the level left. It is filed as functional. The gist of the method: (§1)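 Fasted Wistar rats of both sexes (150–200 g), given compound orally as a suspension in 5% arabic gum in saline. One hour later, 1% carrageenan (1 mg/paw) injected subplantar into one hind paw, saline into the other. Volumes measured by glass plethysmometer at 3 h. Edema taken as the carrageenan-minus-saline paw difference, expressed as % inhibition vs vehicle. n = 8–10.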

Experiment [2] deals with Mus musculus. Nature of the experiment: Antinociceptive activity against formalin-induced pain in mouse assessed as inhibition of paw licking response during inflammatory phase at 300 umol/kg, po measured 15 to 30 mins after formalin injection. It is filed as functional. Also noted: scale not given: the % may be the effect or the level left. The gist of the method: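 Mice received 20 µL of 2.5% formalin subplantar in the hind paw. The inflammatory (second) phase was recorded 15–30 min after injection.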

For experiment [3], the system named is Rattus norvegicus. Nature of the experiment: Antiinflammatory activity in po dosed Wistar rat assessed as inhibition of carrageenan-induced paw edema volume administered 1 hrs prior to carrageenan challenge measured after 3 hrs. It is filed as functional. The gist of the method:
as §1
(In general: In the carrageenan paw model, swelling and tenderness develop within hours.)

Experiment [4] has as its system Rattus norvegicus. Nature of the experiment: Antiinflammatory activity against arachidonic acid-induced ear edema in Wistar rat. It is filed as functional, organism-based.
In experiment [5] the test system is Rattus norvegicus. Nature of the experiment: Antihyperalgesic activity in Wistar rat assessed as inhibition of carrageenan-induced thermal hyperalgesia at 300 umol/kg, po by hotplate test. The format is functional, organism-based. The essentials:
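Fasted Wistar rats of both sexes (150–200 g), dosed orally with 300 µmol/kg as a suspension in 5% arabic gum in saline (vehicle controls). Carrageenan 1% (1 mg/paw) injected subplantar 1 h later. Hot plate held at 51 °C, cut-off 20 s. Left hind paw withdrawal latency read at 0, 30, 60, 120, 180 and 240 min post-challenge. Hyperalgesia taken as the latency drop from time 0. n = 8 per group.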

The subject of experiment [6] is Mus musculus. Nature of the experiment: Antinociceptive activity in mouse assessed as inhibition of acetic acid-induced constrictions at 300 umol/kg, po. Also on record: scale not given: the % may be the effect or the level left. The format is functional.
The target in experiment [7] is Prostaglandin G/H synthase 1 (Homo sapiens, UniProt P23219). As to the kind of experiment: Inhibition of COX1 in human whole blood assessed as TXB2 production by enzyme immunoassay. It is filed as tissue-based.
Prostaglandin G/H synthase 1, sequence (P23219 whole entry): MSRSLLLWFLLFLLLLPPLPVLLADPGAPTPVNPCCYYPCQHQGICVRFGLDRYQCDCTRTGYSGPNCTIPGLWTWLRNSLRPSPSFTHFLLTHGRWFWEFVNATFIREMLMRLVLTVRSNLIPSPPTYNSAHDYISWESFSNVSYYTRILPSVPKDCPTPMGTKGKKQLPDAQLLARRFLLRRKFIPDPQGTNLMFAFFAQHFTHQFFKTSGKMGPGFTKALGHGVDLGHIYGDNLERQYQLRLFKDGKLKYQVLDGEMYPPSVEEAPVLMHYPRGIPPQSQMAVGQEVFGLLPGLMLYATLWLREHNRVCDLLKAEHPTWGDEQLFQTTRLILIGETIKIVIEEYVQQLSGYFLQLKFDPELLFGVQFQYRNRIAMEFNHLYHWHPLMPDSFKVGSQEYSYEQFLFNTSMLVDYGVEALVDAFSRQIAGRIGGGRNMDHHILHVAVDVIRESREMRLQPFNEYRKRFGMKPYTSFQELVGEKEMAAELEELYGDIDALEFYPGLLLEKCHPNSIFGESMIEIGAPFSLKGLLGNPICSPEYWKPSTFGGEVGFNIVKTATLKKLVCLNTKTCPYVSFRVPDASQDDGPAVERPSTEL
Experiment [8] deals with T1, Prostaglandin G/H synthase 2 (Homo sapiens, UniProt P35354).
T1 sequence (P35354 whole entry): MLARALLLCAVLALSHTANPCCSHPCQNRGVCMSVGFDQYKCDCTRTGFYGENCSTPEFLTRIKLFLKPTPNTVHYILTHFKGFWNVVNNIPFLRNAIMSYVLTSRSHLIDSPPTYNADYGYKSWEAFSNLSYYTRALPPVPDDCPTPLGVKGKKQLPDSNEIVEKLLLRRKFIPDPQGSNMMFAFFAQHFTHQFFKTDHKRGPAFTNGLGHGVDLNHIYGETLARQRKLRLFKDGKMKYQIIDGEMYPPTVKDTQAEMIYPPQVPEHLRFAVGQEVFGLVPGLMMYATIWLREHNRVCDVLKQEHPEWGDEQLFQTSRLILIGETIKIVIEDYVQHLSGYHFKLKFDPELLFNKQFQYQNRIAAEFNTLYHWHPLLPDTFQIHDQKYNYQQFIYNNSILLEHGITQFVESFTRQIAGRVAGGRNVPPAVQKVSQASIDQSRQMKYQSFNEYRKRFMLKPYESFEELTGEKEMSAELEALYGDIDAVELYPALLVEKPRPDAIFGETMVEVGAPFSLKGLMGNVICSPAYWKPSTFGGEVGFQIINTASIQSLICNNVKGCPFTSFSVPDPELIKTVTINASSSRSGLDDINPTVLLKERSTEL
As to the kind of experiment: Inhibition of COX2 in LPS-stimulated human whole blood assessed as TXB2 production by enzyme immunoassay. It is filed as tissue-based.

In general, ED50 refers to the midpoint of the dose-response relation. For orientation: IC50 means the concentration at which inhibition is half-maximal.

Calls of active or inactive are those of the source.

On to `CS(=O)(=O)Nc1cc2c(cc1C(=O)N/N=C/c1cccs1)OCO2`, for which the Activity with Rattus norvegicus [1] is recorded as 36%.
On to `O=C(N/N=C/c1cccs1)c1ccc2c(c1)OCO2`, for which the Activity with Rattus norvegicus [1] is listed as 29.7%.
As for `CS(=O)(=O)Nc1ccc([N+](=O)[O-])cc1Oc1ccccc1` [NIMESULIDE], the figures for the Activity with Rattus norvegicus [1] and in the experiment on Mus musculus [2] were 57.5% and 58.5%, respectively.
`CS(=O)(=O)Nc1cc2c(cc1C(=O)N/N=C/c1ccccc1)OCO2`: the Activity is reported as 59.6% in the experiment on Rattus norvegicus [1], 70% in the experiment on Mus musculus [6] and 48.7% with Mus musculus [2]. In addition, in the experiment on Rattus norvegicus [3], the median effective dose (ED50) came to 97.8 µmol/kg. Further, the outcome with Rattus norvegicus [4] and with Rattus norvegicus [5] was Active. Besides, the half-inhibitory concentration (IC50) was found to be 4.1 µM in experiment [7] and 10.2 µM in experiment [8].
`CS(=O)(=O)Nc1cc2c(cc1C(=O)N/N=C/c1ccco1)OCO2`: in the experiment on Rattus norvegicus [1], the Activity was 37.9%.
